From ChEMBL document CHEMBL5058577, “EUbOPEN Chemogenomics Library 2 (Multiplex)” (2022)

System: HEK-293T
Experiment: Multiplex assay against HEK293T
Assay type: toxicity, cell-based
Conditions: human
Method in brief: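 Per cents of healthy-nucleus cells form the tubulin, mitochondrial-mass and membrane-permeability phenotype values. Live cells were stained at seeding with Hoechst33342, BioTracker Green Microtubule Cytoskeleton Dye, MitoTracker Red and Annexin V Alexa Fluor 680. After compound addition they were imaged on a CQ1 microscope at 37°C and 5% CO2, and CellPathfinder machine-learning gating split them into Hoechst high-intensity objects or normal cells, normal cells into healthy, pyknosed or fragmented nuclei, and pyknosed cells into mitotic or apoptotic.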

[1] = 12 h, 1 µM, compound concentration 1 uM, replicate 1
[2] = 12 h, 1 µM, compound concentration 1 uM, replicate 2
[3] = 12 h, 10 µM, compound concentration 10 uM, replicate 1
[4] = 12 h, 10 µM, compound concentration 10 uM, replicate 2
[5] = 24 h, 1 µM, compound concentration 1 uM, replicate 1
[6] = 24 h, 1 µM, compound concentration 1 uM, replicate 2
[7] = 24 h, 10 µM, compound concentration 10 uM, replicate 1
[8] = 24 h, 10 µM, compound concentration 10 uM, replicate 2
[9] = 48 h, 1 µM, compound concentration 1 uM, replicate 1
[10] = 48 h, 1 µM, compound concentration 1 uM, replicate 2
[11] = 48 h, 10 µM, compound concentration 10 uM, replicate 1
[12] = 48 h, 10 µM, compound concentration 10 uM, replicate 2

Cl.NCCc1ccc(O)c(O)c1 [DOPAMINE HYDROCHLORIDE]
Population Apoptotic (%) [1]: 31%
Population Fragmented Nuclei (%) [1]: 6%
Population Healthy Nuclei (%) [1]: 77%
Population Hoechst High Intensity Objects (%) [1]: 10%
Population Membrane Permeable-Phenotype (%) [1]: 0%
Population Mitochondria Different-Phenotype (%) [1]: 54%
Population Mitotic Cells (%) [1]: 68%
Population Normal (%) [1]: 89%
Population Pyknosed Nuclei (%) [1]: 16%
Population Tubulin-Different-Phenotype (%) [1]: 36%
Total Cell Count [1]: 324
Population Apoptotic (%) [2]: 54%
Population Fragmented Nuclei (%) [2]: 7%
Population Healthy Nuclei (%) [2]: 78%
Population Hoechst High Intensity Objects (%) [2]: 6%
Population Mitochondria Different-Phenotype (%) [2]: 58%
Population Mitotic Cells (%) [2]: 46%
Population Normal (%) [2]: 93%
Population Pyknosed Nuclei (%) [2]: 14%
Population Tubulin-Different-Phenotype (%) [2]: 18%
Total Cell Count [2]: 372
Population Apoptotic (%) [3]: 46%
Population Fragmented Nuclei (%) [3]: 5%
Population Healthy Nuclei (%) [3]: 77%
Population Hoechst High Intensity Objects (%) [3]: 6%
Population Membrane Permeable-Phenotype (%) [3]: 0%
Population Mitochondria Different-Phenotype (%) [3]: 57%
Population Mitotic Cells (%) [3]: 53%
Population Normal (%) [3]: 93%
Population Pyknosed Nuclei (%) [3]: 17%
Population Tubulin-Different-Phenotype (%) [3]: 43%
Total Cell Count [3]: 344
Population Apoptotic (%) [4]: 37%
Population Healthy Nuclei (%) [4]: 83%
Population Hoechst High Intensity Objects (%) [4]: 5%
Population Mitochondria Different-Phenotype (%) [4]: 51%
Population Mitotic Cells (%) [4]: 62%
Population Normal (%) [4]: 94%
Population Pyknosed Nuclei (%) [4]: 11%
Population Tubulin-Different-Phenotype (%) [4]: 23%
Total Cell Count [4]: 413
Population Apoptotic (%) [5]: 44%
Population Fragmented Nuclei (%) [5]: 9%
Population Healthy Nuclei (%) [5]: 76%
Population Hoechst High Intensity Objects (%) [5]: 4%
Population Membrane Permeable-Phenotype (%) [5]: 1%
Population Mitochondria Different-Phenotype (%) [5]: 40%
Population Mitotic Cells (%) [5]: 55%
Population Normal (%) [5]: 95%
Population Pyknosed Nuclei (%) [5]: 13%
Population Tubulin-Different-Phenotype (%) [5]: 19%
Total Cell Count [5]: 451
Population Apoptotic (%) [6]: 20%
Population Fragmented Nuclei (%) [6]: 8%
Population Healthy Nuclei (%) [6]: 85%
Population Hoechst High Intensity Objects (%) [6]: 5%
Population Membrane Permeable-Phenotype (%) [6]: 0%
Population Mitochondria Different-Phenotype (%) [6]: 46%
Population Mitotic Cells (%) [6]: 79%
Population Normal (%) [6]: 94%
Population Pyknosed Nuclei (%) [6]: 5%
Population Tubulin-Different-Phenotype (%) [6]: 11%
Total Cell Count [6]: 478
Population Apoptotic (%) [7]: 39%
Population Fragmented Nuclei (%) [7]: 7%
Population Healthy Nuclei (%) [7]: 79%
Population Hoechst High Intensity Objects (%) [7]: 5%
Population Membrane Permeable-Phenotype (%) [7]: 0%
Population Mitochondria Different-Phenotype (%) [7]: 36%
Population Mitotic Cells (%) [7]: 60%
Population Normal (%) [7]: 94%
Population Pyknosed Nuclei (%) [7]: 12%
Population Tubulin-Different-Phenotype (%) [7]: 23%
Total Cell Count [7]: 393
Population Apoptotic (%) [8]: 38%
Population Fragmented Nuclei (%) [8]: 9%
Population Healthy Nuclei (%) [8]: 83%
Population Mitochondria Different-Phenotype (%) [8]: 40%
Population Mitotic Cells (%) [8]: 61%
Population Pyknosed Nuclei (%) [8]: 7%
Population Tubulin-Different-Phenotype (%) [8]: 15%
Total Cell Count [8]: 533
Population Apoptotic (%) [9]: 19%
Population Fragmented Nuclei (%) [9]: 14%
Population Healthy Nuclei (%) [9]: 78%
Population Hoechst High Intensity Objects (%) [9]: 4%
Population Membrane Permeable-Phenotype (%) [9]: 1%
Population Mitochondria Different-Phenotype (%) [9]: 23%
Population Mitotic Cells (%) [9]: 80%
Population Normal (%) [9]: 95%
Population Pyknosed Nuclei (%) [9]: 7%
Population Tubulin-Different-Phenotype (%) [9]: 14%
Total Cell Count [9]: 785
Population Apoptotic (%) [10]: 23%
Population Fragmented Nuclei (%) [10]: 10%
Population Healthy Nuclei (%) [10]: 81%
Population Membrane Permeable-Phenotype (%) [10]: 0%
Population Mitochondria Different-Phenotype (%) [10]: 20%
Population Mitotic Cells (%) [10]: 76%
Population Tubulin-Different-Phenotype (%) [10]: 7%
Total Cell Count [10]: 638
Population Apoptotic (%) [11]: 30%
Population Fragmented Nuclei (%) [11]: 14%
Population Healthy Nuclei (%) [11]: 79%
Population Hoechst High Intensity Objects (%) [11]: 3%
Population Membrane Permeable-Phenotype (%) [11]: 0%
Population Mitochondria Different-Phenotype (%) [11]: 24%
Population Mitotic Cells (%) [11]: 70%
Population Normal (%) [11]: 96%
Population Pyknosed Nuclei (%) [11]: 6%
Population Tubulin-Different-Phenotype (%) [11]: 13%
Total Cell Count [11]: 660
Population Apoptotic (%) [12]: 17%
Population Fragmented Nuclei (%) [12]: 12%
Population Healthy Nuclei (%) [12]: 83%
Population Hoechst High Intensity Objects (%) [12]: 1%
Population Mitochondria Different-Phenotype (%) [12]: 17%
Population Mitotic Cells (%) [12]: 82%
Population Normal (%) [12]: 98%
Population Pyknosed Nuclei (%) [12]: 4%
Population Tubulin-Different-Phenotype (%) [12]: 7%
Total Cell Count [12]: 859
